Consider 2 compounds from ChEMBL document CHEMBL4152356, “Amphipathic sulfonamidobenzamides mimicking small antimicrobial marine natural products; investigation of antibacterial and anti-biofilm activity against antibiotic resistant clinical isolates” (Bioorg Med Chem, 2018).

In data set [1] the test system is Escherichia coli. As to the kind of experiment: Antibacterial activity against Escherichia coli clinical isolates after 24 hrs by microdilution method. The class given is functional. The method, boiled down:
(§1)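 Clinical isolate screen by broth microdilution with about 1-1.2 × 10^6 cells/ml and 24 h incubation. MIC is the lowest concentration with no growth. For isolate collections, MIC90 is the MIC inhibiting ≥90% of isolates. Multidrug resistance was defined as resistance to at least […] antimicrobial class.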
Background: Broth dilution looks for growth in wells or tubes with falling amounts of substance.

For another data set, the system named is Pseudomonas aeruginosa. Description: Antibacterial activity against Pseudomonas aeruginosa clinical isolates after 24 hrs by microdilution method. Format: functional. The method, boiled down:
as §1

Data set [2] relates to Enterococcus faecium. As to the kind of experiment: Antibacterial activity against vancomycin resistant Enterococcus faecium K36-18 clinical isolate after 24 hrs by microdilution method. Format: functional. To be noted: K36-18, 24 h. The method, boiled down:
(§2)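 Broth microdilution in Mueller-Hinton broth (modified CLSI M07-A9), clinical isolates at about 1-1.2 × 10^6 cells/ml. Inoculum mixed 1:1 with serial compound dilutions; stocks made in up to 100% DMSO, final DMSO ≤1%. Incubated 24 h.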

Data set [3] relates to Enterococcus faecium. As to the kind of experiment: Antibacterial activity against vancomycin resistant Enterococcus faecium 50,673,722 clinical isolate after 24 hrs by microdilution method. Format: functional. To be noted: Enterococcus faecium, 50,673,722, 24 h. The essentials:
as §2

In data set [4] the test system is Escherichia coli. Description: Antibacterial activity against oxacillinase 48-producing Escherichia coli 50,579,417 clinical isolate after 24 hrs by microdilution method. The class given is functional. The conditions noted are these: Escherichia coli, 50,579,417, 24 h. The essentials: as §1
Data set [5] is described as follows: Selectivity index, ratio of EC50 for human RBC to MIC for methicillin resistant Staphylococcus epidermidis RP62A ATCC 35984/CCUG 31568. Format: toxicity. To be noted: human red blood cells (RBC), read-out: Selectivity Index. The method, boiled down: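 SI = hemolytic EC50 / MRSE MIC. Hemolysis: washed human RBCs (heparinized blood, healthy adult donor) at 10% in PBS pH 7.4, mixed 9:1 with serial compound dilutions, 37 °C for 1 h. 0.05% Triton X-100 set 100% lysis, 0.5% DMSO set baseline. MIC from MHB microdilution, 35 °C, […].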

In another data set the test system is MRC5. As to the kind of experiment: Cytotoxicity against human MRC5 cells after 72 hrs by MTS assay. The class given is cell-based. The conditions noted are these: MRC5, 72 h. The essentials:
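MRC-5 lung fibroblasts in DMEM with 10% FBS, 37 °C, 5% CO2; seeded at 4000 cells/well, adhered 24 h, medium replaced. Two-fold dilutions up to 100 µg/ml for 72 h, then MTS for 1 h and absorbance at 485 nm. Controls were 1% DMSO (negative) and 0.5% Triton X-100 (positive). EC50 is the concentration giving 50% inhibition of survival.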
A general note: Tetrazolium assays rely on reduction of a dye to a coloured formazan, in cell work by metabolically active cells.

The subject of the next data set is Staphylococcus aureus. As to the kind of experiment: Antibacterial activity against Staphylococcus aureus ATCC 9144 after 48 hrs by microdilution method. Format: functional. To be noted: ATCC 9144, 48 h. The method, boiled down: (§3)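 Broth microdilution (CLSI M07-A9, modified) in Mueller-Hinton broth; inoculum about 2.5-3 × 10^4 cells/ml mixed 1:1 with serial compound dilutions. Stock solutions in up to 100% DMSO, final DMSO ≤1%. Incubated 35 °C for 48 h.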

Data set [6] concerns Staphylococcus epidermidis. As to the kind of experiment: Antibiofilm activity against Staphylococcus epidermidis RP62A ATCC 35984/CCUG 31568 incubated for 24 +/- 2 hrs by crystal violet staining based assay. The class given is functional. The essentials:
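Mature S. epidermidis RP62A biofilms: filtered overnight TSB culture adjusted to 2 McFarland, diluted in TSB with 1% glucose to about 6 × 10^6 CFU/ml, grown 24 ± 2 h at 37 °C static, then PBS-washed. Compounds in 50% TSBglu added for 24 ± 2 h at 37 °C. Biomass given as % of untreated control; ≥90% eradication threshold. Compounds tested at 2x, 5x and 10x MIC, 4-8 parallels on 2-3 plates, highest and lowest values excluded.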

Data set [7] deals with Escherichia coli. As to the kind of experiment: Antibacterial activity against imipenem 26-type carbapenemase-producing Escherichia coli 50,857,972 clinical isolate after 24 hrs by microdilution method. Format: functional. To be noted: Escherichia coli, 50,857,972, 24 h. The essentials:
as §1

The subject of another data set is Erythrocyte. As to the kind of experiment: Hemolytic activity against human RBC measured after 1 hr. The class given is cell-based. The method, boiled down:
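Washed human RBCs from a healthy donor (heparinized) at 10% in PBS pH 7.4, mixed 9:1 with serial compound dilutions, 37 °C for 1 h. Baseline set by 0.5% DMSO in 50% PBS, 100% lysis by 0.05% Triton X-100. EC50 is the concentration giving 50% lysis.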

Data set [8] deals with Escherichia coli. As to the kind of experiment: Antibacterial activity against Escherichia coli ATCC 25922 after 48 hrs by microdilution method. To be noted: ATCC 25922, 48 h. Format: functional. The method, boiled down: as §3
A further data set relates to Klebsiella pneumoniae. Description: Antibacterial activity against oxacillinase 245-producing Klebsiella pneumoniae 50,625,602 clinical isolate after 24 hrs by microdilution method. The class given is functional. The conditions noted are these: Klebsiella pneumoniae, 50,625,602, 24 h. The essentials: as §1
The subject of another data set is Bacillus subtilis. As to the kind of experiment: Induction of membrane disruption in Bacillus subtilis 168 expressing luciferase at 4 ug/ml […] by luminescence assay. The class given is functional, organism-based. The conditions noted are these: subsp. subtilis str. 168.

SMILES strings stand for the structures. Activity calls are given as the source filed them.

As a reminder, the MIC is the least concentration at which growth counts as inhibited. Higher therefore signals a need for much substance. What is called EC50 is the concentration that produces a half-maximal response. High values mean weaker potency, low ones greater potency. Consider `CC(C)(C)c1cc(C(C)(C)C)cc(S(=O)(=O)Nc2cc3ccccc3cc2C(=O)NCCNC(=N)N)c1.Cl`, for which the MIC was 8 mg/L in the data set on Escherichia coli [1]; 32 to 64 mg/L with Pseudomonas aeruginosa; 8 mg/L in the data set with Enterococcus faecium [2]; 8 mg/L in the data set on Enterococcus faecium [3]; ≥ 32 mg/L in the data set with Escherichia coli [4]; 4 mg/L against Staphylococcus aureus. The minimal inhibitory concentration (MIC) against Escherichia coli [7] was > 32 mg/L; against Escherichia coli [8], 8 mg/L; against Klebsiella pneumoniae, ≥ 32 mg/L. The selectivity ratio in [5] worked out at 6. Besides, the EC50 in the data set with MRC5 came out at 55 mg/L; in the data set on Erythrocyte, 25 mg/L. In [6], the “MBIC=>90” value was 40 µg/mL.
In the case of `CN(c1ccc(C(=O)NCCCNC(=N)N)cc1)S(=O)(=O)c1cc(C(C)(C)C)cc(C(C)(C)C)c1.Cl`, the MIC in the data set with Escherichia coli [1] is 16 mg/L; in the data set on Pseudomonas aeruginosa it was 8 to 16 mg/L; against Enterococcus faecium [2], 16 mg/L; in the data set on Enterococcus faecium [3], 16 mg/L; against Escherichia coli [4], ≥ 32 mg/L; in the data set on Staphylococcus aureus it was 4 mg/L. The MIC with Escherichia coli [7] was 32 mg/L; in the data set on Escherichia coli [8], 16 mg/L; against Klebsiella pneumoniae, ≥ 32 mg/L. Further, the selectivity ratio in data set [5] amounted to 14. In addition, the EC50 was determined as 36 mg/L in the data set with MRC5 and 55 mg/L in the data set with Erythrocyte. Moreover, in the data set on Bacillus subtilis, the outcome was Active. Also, the “MBIC=>90” value in data set [6] came out at 40 µg/mL.
